Hits are enriched below; roughly 1.9% of the tested compounds scored in any of these assays.
proCasp3 act: procaspase-3 (human) activation. 0.11% of 330,000 active. P42574. recombinant procaspase-3 D3A, Ac-DEVD-pNA absorbance 405 nm. activation, % at 8.5 µM;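 active = activation above the mean of all tested compounds plus 3 SD, cut at about 21% in these data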
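Assay system – Procaspase-3 D3A mutant, all three cleavage aspartates alanine · Controls – DMSO-only low control, 5 µM PC-3 D3A high control · Schedule – 1 h compound preincubation, 2 h substrate hydrolysis at 25 °C · Signal – 405 nm absorbance of p-nitroaniline, reads at 0 and 120 min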
PLC-gamma1 inh: PLC-gamma1 (human) inhibition, primary screen; 0.84% of 370,000 active; purified PLC-gamma1, fluorogenic substrate, fluorescence; inhibition, % at 12.2 µM; in the data active = inhibition above about 9.5%
Arr AP2 block: human beta-arrestin and AP2 interaction inhibition. FITC-arrestin peptide / GST-AP2 beads, flow cytometry; AP2 beta2 appendage carries R879A mutation. inhibition, % at 10 µM. AID 504490. 0.31% of 340,000 active;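 active = inhibition above a set limit, near 3 SD of compounds lacking own fluorescence, cut at about 54% in these data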
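Material – GST-tagged AP2 beta2-adaptin appendage (R879A) on 4 µm glutathione beads · Probe or stimulus – fluorescein-tagged arrestin peptide at 50 nM final · Timing – 12 min plus 1 h, RT · Detection – bead flow cytometry, FITC channel · Read-out basis – inhibition as reduced fluorescein signal on beads, percent · Medium – PBS plus Tween 20 (0.05%) and BSA (0.1%)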
sPLA2-III inh: Inhibits HGIII-sPLA2 liposome hydrolysis, primary screen; Q9NZ20; QFRET BODIPY PC-A2 liposome hydrolysis, fluorescence; inhibition, % at 12.2 µM; 0.56% of 370,000 active; AID 743126;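 active = inhibition above mean plus 3 SD of compounds lying within the high and low control bounds, cut at about 19% in these data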
proCasp7 act: counter-screen for procaspase-3 activators: activators of human procaspase-7; P55210; recombinant procaspase-7, Ac-DEVD-pNA absorbance 405 nm; D23A/D198A/D206A triple mutant, cannot self-cleave; scale: DMSO 0, 5 µM enzyme 100; 0.093% of 330,000 active; activation, % at 8.5 µM;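 active = percent activation above the screen-wide mean plus 3 SD, cut at about 25% in these data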
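System: Procaspase-7 triple mutant (PC-7 D3A); measure: % activation from two-timepoint absorbance difference, scaled to controls; times: 1 h compound preincubation, 2 h substrate cleavage, 25 °C; also added: Ac-DEVD-pNA substrate, 400 µM as added; measured by: Epi-absorbance of released pNA at 405 nm, two timepoints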
PLC-beta3 inh: blocks human PLC-beta3 enzyme activity; Q01970; Purified PLC-beta3, fluorogenic substrate, fluorescence; inhibition, % at 12.2 µM; 0.18% of 370,000 active; in the data active = inhibition above about 11%
Target sequence (Q01970 whole entry, looked up): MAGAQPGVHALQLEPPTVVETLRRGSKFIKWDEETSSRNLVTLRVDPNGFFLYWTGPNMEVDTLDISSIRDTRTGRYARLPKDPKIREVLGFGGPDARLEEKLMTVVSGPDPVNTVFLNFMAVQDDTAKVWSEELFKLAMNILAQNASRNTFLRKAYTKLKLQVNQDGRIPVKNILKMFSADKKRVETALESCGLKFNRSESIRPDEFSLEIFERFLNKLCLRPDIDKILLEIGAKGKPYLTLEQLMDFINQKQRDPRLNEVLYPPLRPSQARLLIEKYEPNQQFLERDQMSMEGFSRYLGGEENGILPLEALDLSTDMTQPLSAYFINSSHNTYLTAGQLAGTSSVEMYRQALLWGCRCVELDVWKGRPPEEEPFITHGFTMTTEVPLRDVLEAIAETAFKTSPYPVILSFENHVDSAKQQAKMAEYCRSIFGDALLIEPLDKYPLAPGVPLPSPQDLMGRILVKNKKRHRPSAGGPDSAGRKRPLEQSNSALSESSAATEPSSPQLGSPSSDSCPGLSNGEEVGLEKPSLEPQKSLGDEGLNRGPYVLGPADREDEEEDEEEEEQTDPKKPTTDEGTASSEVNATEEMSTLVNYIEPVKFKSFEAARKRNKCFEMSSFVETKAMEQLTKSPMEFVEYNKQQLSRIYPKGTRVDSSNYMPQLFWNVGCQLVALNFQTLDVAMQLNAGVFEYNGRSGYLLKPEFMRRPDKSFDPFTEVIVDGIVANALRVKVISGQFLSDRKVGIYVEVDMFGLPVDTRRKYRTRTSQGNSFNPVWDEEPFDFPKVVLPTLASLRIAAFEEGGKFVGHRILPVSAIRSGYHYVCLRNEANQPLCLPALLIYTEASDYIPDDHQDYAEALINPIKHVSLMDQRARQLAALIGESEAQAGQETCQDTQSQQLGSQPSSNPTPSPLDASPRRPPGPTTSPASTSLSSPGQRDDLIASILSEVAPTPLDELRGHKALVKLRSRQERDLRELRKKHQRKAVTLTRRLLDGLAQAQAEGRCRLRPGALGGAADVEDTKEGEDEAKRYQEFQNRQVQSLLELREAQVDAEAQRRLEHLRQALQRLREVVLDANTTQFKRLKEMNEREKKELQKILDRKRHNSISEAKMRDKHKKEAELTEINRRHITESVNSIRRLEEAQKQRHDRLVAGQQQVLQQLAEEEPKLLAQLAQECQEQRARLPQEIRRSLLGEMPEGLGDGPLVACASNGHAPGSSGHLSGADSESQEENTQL
Arr AP2 CP1: human beta-arrestin and AP2 interaction inhibition, cherry pick; shares compounds with Arr AP2 block; GST-AP2 beads, FITC arrestin peptide binding, flow cytometry; GST-fused beta2-adaptin appendage, R879A mutant; inhibition, % at 10 µM; 2% of 1,300 active; AID 504908;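 active = inhibition above a set limit, roughly 3 SD of non-fluorescent compound noise, cut at about 38% in these data; inactive = inhibition at or below that limit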;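 note: loss of bead fluorescence from 50 nM FITC arrestin peptide bound to appendage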
GST GSH counter: GST-GSH bead binding interference, counter-screen; shares compounds with Arr AP2 block; GST-fluorescein binding to GSH beads, fluorescence; inhibition, % at 10 µM; 2% of 1,300 active;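 active = inhibition above 50%, about 3 SD of the inhibition seen with non-fluorescent compounds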;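 note: fluorescein maleimide labelled GST captured on 4 micron glutathione beads; higher means more loss of bead fluorescence from quenching or blocked binding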
Each line names hits and unclear results; the compound was inactive in the other large screens (follow-up assays come after a bar, where shown).

Cc1ccccc1CCNC(=O)C1CCC(=O)N(CCc2cccc(F)c2)C1 (stereo not drawn)	none (no result: proCasp3 act, proCasp7 act) | Arr AP2 CP1 inactive | GST GSH counter inactive
Cn1nnnc1NCc1ccc(Cl)cc1	Arr AP2 block 57 | Arr AP2 CP1 inactive | GST GSH counter inactive
Cc1cc(=O)[nH]c(-n2ncc(C#N)c2N)n1	none
COc1ccc(CN(Cc2cc3cc(OC)c(OC)cc3[nH]c2=O)C(=O)NC2CCCCC2)cc1	none | Arr AP2 CP1 inactive | GST GSH counter inactive
COc1cccc(NC(=O)N2CCCC2)c1	none
COCC(=O)Nc1ccc2c(c1)[C@H]1C[C@@H](CC(=O)NCC3CC3)O[C@H](CO)[C@H]1O2	none (no result: proCasp3 act, Arr AP2 block, proCasp7 act)
CCCC(O)(c1ccc(Cl)cc1)C(CN1CCOCC1)c1ccc(Cl)cc1 (stereo not drawn)	none
COC1C(CO)OC(n2c3c(Cl)cccc3c3c4c(c5c6cccc(Cl)c6[nH]c5c32)C(=O)NC4=O)C(O)C1O (stereo not drawn)	none (no result: proCasp3 act, proCasp7 act)
CCCCC[C@@H](C)N1C[C@@H](COCc2ccccc2)Oc2cc(N3CC[C@H](N(C)C)C3)ccc2S1(=O)=O	none (no result: proCasp3 act, Arr AP2 block, proCasp7 act)
COc1ccc(C(=O)N[C@H](C(=O)NCc2ccc(C)cc2)C(C)C)cc1	none
CC1(C(=O)Nc2cccc3c2CCCC3)CCN1C(=O)Cc1ccccc1Cl (stereo not drawn)	none (no result: proCasp3 act, Arr AP2 block, proCasp7 act)
c1ccc(CSc2ccc(-c3cccnc3)nn2)cc1	none
CCOC(=O)[C@H]1[C@H]2COc3ccc(Br)cc3[C@@H]2N2C(=O)c3cc(F)c(F)cc3NC(=O)[C@@]12C	none
CCN(c1cccc(C)c1)S(=O)(=O)c1ccc2c(c1)CCN2C(C)=O	none
CCN(CC)C(=S)NC(=O)c1ccc(Cl)cc1Cl	none
CC(OC(=O)c1n[nH]c2ccccc12)C(=O)NC1CCCCC1C (stereo not drawn)	none
Cc1cccc2c1c1ccc3c(c1n2C)C(=O)C=CC3=O	Arr AP2 block 67 (no result: proCasp3 act, proCasp7 act) | Arr AP2 CP1 49 | GST GSH counter inactive
CS(=O)(=O)c1ccc(OC[C@@H](O)CN2CCC(C(O)(c3ccccc3)c3ccccc3)CC2)cc1	none (no result: proCasp3 act, Arr AP2 block, proCasp7 act)
O=C(NCC1CC1)C1Cc2c(-c3ccccc3Oc3ccccc3)ccnc2O1 (stereo not drawn)	none (no result: proCasp3 act, Arr AP2 block, proCasp7 act)
CC(C)(C)[C@H](NC(=O)c1cc(Cl)cc(Cl)c1)C(=O)N1CCC[C@H]1C(=O)N[C@H](C#N)CC(=O)O	none (no result: proCasp3 act, Arr AP2 block, proCasp7 act)
CN1CCCN(C(=O)CSc2nnc(-c3cccnc3)n2C2CCCCC2)CC1	none (no result: proCasp3 act, Arr AP2 block, proCasp7 act)
COc1cccc(CN2CC(C(=O)NCCCc3ccc(C)cc3)CCC2=O)c1 (stereo not drawn)	none | Arr AP2 CP1 inactive | GST GSH counter inactive
COC(=O)[C@]12C[C@H](CC(=O)N3CCCCC3)C(=O)N(Cc3ccc(Cl)cc3Cl)C1=C[C@H](COCc1ccccc1)O[C@@H]2C	none (no result: proCasp3 act, Arr AP2 block, proCasp7 act)
CN(Cc1nccs1)C(=O)C1CCC(=O)N(Cc2ccccc2F)C1 (stereo not drawn)	none
CCCC[C@H]1C2CC(OC(=O)Nc3ccc(C(F)(F)F)cc3)C(C2)[C@H]2CCCCN21 (stereo partly drawn)	none (no result: proCasp3 act, Arr AP2 block, proCasp7 act)
COc1ccc(N2C(=O)CC(Cc3ccc(Br)cc3)C2=O)cc1 (stereo not drawn)	none
C[C@H]1COc2cccc(N3CCSCC3)c2S(=O)(=O)N1C	none (no result: proCasp3 act, Arr AP2 block, proCasp7 act)
NNC(=O)c1cc(O)c(O)c(O)c1	none | Arr AP2 CP1 inactive | GST GSH counter inactive
